The test system of one assay is HCT-15. The assay can be described thus: Growth inhibition of human HCT15 cells. In kind it is functional.
The next assay deals with HCT-116. The assay can be described thus: Growth inhibition of human HCT116 cells. In kind it is functional.
In another assay the test system is NCI-H23. As to the kind of experiment: Growth inhibition of human NCI-H23 cells. In kind it is functional.
In a further assay the test system is NCI-H226. As to the kind of experiment: Growth inhibition of human NCI-H226 cells. The assay is classed as functional.
A further assay relates to NCI-H522. As to the kind of experiment: Growth inhibition of human NCI-H522 cells. The assay is classed as functional.
A further assay deals with NCI-H460. The assay can be described thus: Growth inhibition of human NCI-H460 cells. The assay is classed as functional.
Another assay has as its system A549. The assay can be described thus: Growth inhibition of human A549 cells. In kind it is functional.
The next assay deals with DMS-273. As to the kind of experiment: Growth inhibition of human DMS273 cells. In kind it is functional.
The next assay relates to DMS-114. As to the kind of experiment: Growth inhibition of human DMS114 cells. The assay is classed as functional.
Another assay relates to LOX IMVI. The assay can be described thus: Growth inhibition of human LOXIMVI cells. The assay is classed as functional.
For the next assay, the system named is OVCAR-3. As to the kind of experiment: Growth inhibition of human OVCAR-3 cells. In kind it is functional.
In the next assay the test system is OVCAR-4. As to the kind of experiment: Growth inhibition of human OVCAR4 cells. The assay is classed as functional.
In the next assay the test system is OVCAR-5. The assay can be described thus: Growth inhibition of human OVCAR5 cells. In kind it is functional.
In a further assay the test system is OVCAR-8. As to the kind of experiment: Growth inhibition of human OVCAR8 cells. The assay is classed as functional.
The next assay concerns SK-OV-3. The assay can be described thus: Growth inhibition of human SKOV3 cells. In kind it is functional.
Assay [1] can be described thus: Growth inhibition of human RXF631L cells. The assay is classed as functional. Particulars: RXF 631.
The subject of another assay is ACHN. The assay can be described thus: Growth inhibition of human ACHN cells. In kind it is functional.
For a further assay, the system named is St-4. The assay can be described thus: Growth inhibition of human St-4 cells. The assay is classed as functional.
Assay [2] is described as follows: Growth inhibition of human MKN1 cells. In kind it is functional. Particulars: MKN-1.
Another assay relates to MKN-7. As to the kind of experiment: Growth inhibition of human MKN7 cells. The assay is classed as functional.
Another assay concerns MKN-28. As to the kind of experiment: Growth inhibition of human MKN28 cells. The assay is classed as functional.
A further assay deals with MKN-45. As to the kind of experiment: Growth inhibition of human MKN45 cells. The assay is classed as functional.
A further assay deals with MKN-74. The assay can be described thus: Growth inhibition of human MKN74 cells. The assay is classed as functional.
For the next assay, the system named is DU-145. As to the kind of experiment: Growth inhibition of human DU145 cells. In kind it is functional.
A further assay concerns PC-3. As to the kind of experiment: Growth inhibition of human PC3 cells. In kind it is functional.
The subject of the next assay is P388. As to the kind of experiment: Cytotoxicity against mouse P388 cells. The assay is classed as functional, cell-based. In outline:
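Murine P388 leukemia cells, 2 × 10^4 cells/mL, in RPMI-1640 with 10% FBS, 10 µM 2-hydroxyethyl disulfide and kanamycin (100 µg/mL). Samples were added in MeOH. Cells were incubated 4 days at 37 °C in humidified 5% CO2, then counted by MTT. IC50 (50% inhibition of cell growth) was read from the growth curve.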

Assay [3] is described as follows: Growth inhibition of human HBC4 cells. In kind it is functional.
The nature of assay [4]: Growth inhibition of human BSY1 cells. The assay is classed as functional. Particulars: BSY-1.
Assay [5] is described as follows: Growth inhibition of human HBC5 cells. The assay is classed as functional.
The subject of another assay is MCF7. As to the kind of experiment: Growth inhibition of human MCF7 cells. In kind it is functional.
The test system of another assay is MDA-MB-231. As to the kind of experiment: Growth inhibition of human MDA-MB-231 cells. The assay is classed as functional.
For a further assay, the system named is U-251. The assay can be described thus: Growth inhibition of human U251 cells. The assay is classed as functional.
In another assay the test system is SF-268. The assay can be described thus: Growth inhibition of human SF268 cells. The assay is classed as functional.
For another assay, the system named is SF-295. The assay can be described thus: Growth inhibition of human SF295 cells. The assay is classed as functional.
Another assay concerns SF-539. The assay can be described thus: Growth inhibition of human SF539 cells. The assay is classed as functional.
Another assay has as its system SNB-75. As to the kind of experiment: Growth inhibition of human SNB75 cells. The assay is classed as functional.
In the next assay the test system is SNB-78. The assay can be described thus: Growth inhibition of human SNB78 cells. The assay is classed as functional.
Another assay has as its system HCC 2998. The assay can be described thus: Growth inhibition of human HCC2998 cells. In kind it is functional.
The next assay deals with KM12. The assay can be described thus: Growth inhibition of human KM12 cells. In kind it is functional.
For another assay, the system named is HT-29. As to the kind of experiment: Growth inhibition of human HT-29 cells. The assay is classed as functional.

Converted amounts (≈) assume the structure as drawn.

Broadly, the GI50 is the concentration that inhibits growth by half. Read a high GI50 as less potent growth inhibition. By IC50 is commonly meant the point on the concentration scale where inhibition reaches its midpoint. Low readings indicate greater potency, high ones weaker potency.

Consider `CC/C=C/[C@H](CC)C[C@]1(CC)C=C(CC)[C@H](CC(=O)O)OO1` [HATERUMADIOXIN A], for which the 50% growth inhibitory concentration (GI50) in the assay with HCT-15 was 1700 nM; in the assay on HCT-116, 1550 nM; in the assay with NCI-H23 it was 5500 nM; in the assay with NCI-H226, 1780 nM; in the assay on NCI-H522 it was 1860 nM; in the assay with NCI-H460, 1820 nM. The GI50 with A549 was 1950 nM; with DMS-273 it was 1410 nM; with DMS-114 it was 1480 nM; in the assay with LOX IMVI it was 100 nM; in the assay on OVCAR-3 it was 1550 nM; in the assay with OVCAR-4, 676 nM. Further, the GI50 in the assay on OVCAR-5 was 1820 nM; with OVCAR-8, 2140 nM; with SK-OV-3, 2000 nM; in [1], 1700 nM; in the assay with ACHN it was 1170 nM; with St-4, 2090 nM. The 50% growth inhibitory concentration (GI50) in assay [2] was 832 nM; in the assay on MKN-7, 1910 nM; in the assay on MKN-28 it was 2240 nM; in the assay on MKN-45, 2040 nM; with MKN-74, 2190 nM; in the assay on DU-145, 1700 nM. Besides, the GI50 was 1910 nM in the assay with PC-3; 1170 nM in [3]; 1780 nM in assay [4]; 1320 nM in [5]; 1740 nM with MCF7; 1860 nM in the assay on MDA-MB-231. In addition, the GI50 in the assay with U-251 was 1780 nM; with SF-268, 1820 nM; in the assay on SF-295, 1780 nM; in the assay on SF-539, 1820 nM; with SNB-75, 1660 nM; in the assay on SNB-78, 1860 nM. Besides, the GI50 in the assay with HCC 2998 was 1910 nM; with KM12, 1820 nM; in the assay on HT-29 it was 1950 nM. In addition, inhibition with P388 was half-maximal at 11 ng/mL (≈ 0.0354 µM) (IC50).
The compound `CCCC[C@H](CC)C[C@]1(CC)C=C(CC)[C@H](CC(=O)O)OO1` [HATERUMADIOXIN B] had a concentration for half-maximal inhibition (IC50) with P388 of 5.5 ng/mL (≈ 0.0176 µM).

Source of the values: ChEMBL document CHEMBL1150572, “Isolation and structures of haterumadioxins A and B, cytotoxic endoperoxides from the Okinawan sponge Plakortis lita” (J Nat Prod, 2001).
